Active and inactive are the calls of the source. No cut-off for these calls is given here.
Tests used:
Carbonic anhydrase 1 [1] = molecular target: T1, Carbonic anhydrase 1 (Homo sapiens, UniProt P00915); experiment: Inhibition of cytosolic carbonic anhydrase 1 esterase activity isolated from human erythrocytes using 4-nitrophenylacetate as substrate measured over 3 mins by spectrophotometric analysis
How it was run: (§1)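 Esterase activity followed at 348 nm as 4-nitrophenylacetate (3 mM stock) converts to 4-nitrophenylate, 3 min at 25 °C, in 0.05 M Tris–SO4 pH 7.4. Blank without enzyme; uninhibited control = 100%. Several inhibitor concentrations, each in triplicate; KI from activity-versus-[inhibitor] plots via Cheng–Prusoff.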
Target sequence in this assay (P00915 whole entry): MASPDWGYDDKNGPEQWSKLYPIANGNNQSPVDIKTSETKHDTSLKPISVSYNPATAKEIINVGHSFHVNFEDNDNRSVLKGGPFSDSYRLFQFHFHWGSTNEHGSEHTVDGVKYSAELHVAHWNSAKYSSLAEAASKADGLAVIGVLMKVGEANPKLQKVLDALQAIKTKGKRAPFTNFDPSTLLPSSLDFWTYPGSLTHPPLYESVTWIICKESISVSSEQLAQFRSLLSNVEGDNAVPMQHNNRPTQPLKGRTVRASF

Carbonic anhydrase 1 [2] = molecular target: T1, Carbonic anhydrase 1; experiment: Competitive inhibition of cytosolic carbonic anhydrase 1 esterase activity isolated from human erythrocytes in presence of 4-nitrophenylacetate; how it was run: as §1
Target sequence in this assay (P00915 2-261 limits assumed): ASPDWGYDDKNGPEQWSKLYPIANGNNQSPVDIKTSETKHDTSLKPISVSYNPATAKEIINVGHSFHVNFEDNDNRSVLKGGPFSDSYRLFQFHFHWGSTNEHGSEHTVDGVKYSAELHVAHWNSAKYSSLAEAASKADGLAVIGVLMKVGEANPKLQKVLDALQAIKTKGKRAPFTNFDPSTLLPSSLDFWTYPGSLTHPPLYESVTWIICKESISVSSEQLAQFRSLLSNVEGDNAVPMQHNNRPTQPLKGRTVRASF

Carbonic anhydrase 2 = Carbonic anhydrase 2 (Homo sapiens, UniProt P00918); experiment: Inhibition of cytosolic carbonic anhydrase 2 esterase activity isolated from human erythrocytes using 4-nitrophenylacetate as substrate measured over 3 mins by spectrophotometric analysis

| Structure (SMILES) | Ki (Carbonic anhydrase 1 [1]) [µM] | inhibition (Carbonic anhydrase 1 [2]) | Ki (Carbonic anhydrase 2) [µM] |
| --- | --- | --- | --- |
| Cc1ccc(S(=O)(=O)N[C@@H](Cc2ccccc2)C(=O)N2CCCCC2)cc1 | 100 | Active |  |
| COC(=O)[C@H](Cc1ccccc1)NS(=O)(=O)c1ccc(C)cc1 | 63.7 | Active |  |
| Cc1ccc(S(=O)(=O)NCC(=O)OCc2ccccc2)cc1 | 29.6 | Active |  |
| Cc1ccc(S(=O)(=O)N[C@@H](Cc2ccccc2)C(=O)O)cc1 | 315 | Active | 104 |
| Cc1ccc(S(=O)(=O)NCC(=O)N2CCCCC2)cc1 |  |  | 19.3 |
| Cc1ccc(S(=O)(=O)NCC(=O)O)cc1 | 120 | Active | 144 |
| Cc1ccc(S(=O)(=O)N[C@@H](Cc2ccccc2)C(=O)OCc2ccccc2)cc1 | 14.7 | Active |  |
| COC(=O)CNS(=O)(=O)c1ccc(C)cc1 | 106 | Active | 56.4 |

From ChEMBL document CHEMBL3627611, “Carbonic anhydrase inhibitors: Design, synthesis, kinetic, docking and molecular dynamics analysis of novel glycine and phenylalanine sulfonamide derivatives” (Bioorg Med Chem, 2015)
